Test results taken from ChEMBL document CHEMBL1781895, “Lipid-like sulfoxides and amine oxides as inhibitors of mast cell activation” (Eur J Med Chem, 2011).

Experiments:
[1] = Cytotoxicity at rat RBL2H3 cells assessed as maximum tolerated concentration by lactate dehydrogenase release assay; assay type: cell-based; settings: RBL-2H3 cells, read-out: Activity
RBL-2H3 [2] = assay: Inhibition of anti-DNP-IgE-induced degranulation in rat RBL2H3 cells assessed as beta-hexosaminidase release at 25 uM after 30 mins by fluorescence assay; assay type: functional; settings: RBL-2H3, 0.5 h
Summary of the method: (§1)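 RBL-2H3 cells grown in 70% MEM with Earle's salts/20% RPMI 1640/10% FBS/2 mM L-glutamine, sensitised overnight with anti-DNP IgE ([…]), washed in Tyrode's buffer, preincubated 1 h at 37 °C with or without compound, then challenged with DNP-HSA for 15 min. Supernatant β-hexosaminidase read with 4-methylumbelliferyl-N-acetyl-β-D-glucosaminide (2.5 mM, citrate, 30 min, 37 °C), fluorescence 365/440 nm; duplicate aliquots.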

RBL-2H3 [3] = assay: Inhibition of anti-DNP-IgE-induced degranulation in rat RBL2H3 cells assessed as beta-hexosaminidase release after 30 mins by fluorescence assay; assay type: functional, cell-based; settings: RBL-2H3, 0.5 h; summary of the method: as §1

| IC50 (RBL-2H3 [3]) [µM] | Compound | MNTC [1] [µM] | inhibition at 25 µM (RBL-2H3 [2]) [%] |
| --- | --- | --- | --- |
|  | CCCCCCCCCCCC[S+]([O-])[C@@H]1CCCC[C@H]1O (relative stereo) | 100 | 69 |
|  | CCCCCCCCCCCCCCCCCCCCc1ccc(S(N)(=O)=O)cc1 |  | 12 |
|  | CCCCCCCCCCCC[S+]([O-])c1ccccc1[S+](C)[O-] (configuration not stated) | 100 | 72 |
| 10.7 | CCCCCCCCCCCCC1[S+]([O-])CCC[S+]1[O-] (configuration not stated) | 100 | 80 |
| 10.6 | CCCCCCCCCCCCCC[N+](C)(C)[O-] | 100 | 95 |
|  | CCCCCCCCCCCC[S+]([O-])C1CCCCC1OC(C)=O (configuration not stated) | 100 | 73 |
|  | CCCCCCCCCCCCCCCCC(C(=O)O)C(O)(CC(=O)O)C(=O)O (configuration not stated) |  | 36 |
|  | CCCCCCCCCCCC[N+](C)(C)[O-] |  | 40 |
|  | CCCCCCCCCCCC[S+]([O-])CC[S+]([O-])CC (configuration not stated) | 100 | 51 |
|  | CCCCCCCCCCCCCCCC(=O)OC[C@H](O)[C@H]1OC(=O)C(O)=C1O [ASCORBYL PALMITATE] |  | 38 |
|  | CCCCCCCCCCCC[S+](C)[O-] (configuration not stated) [DODECYL METHYL SULFOXIDE] | 100 | 66 |
|  | CCCCCCCCCCCC[S+]([O-])c1ccccc1O (configuration not stated) | 100 | 30 |
